Assay results: ChEMBL document CHEMBL1765003, “Discovery of (1S,2R,3R)-2,3-dimethyl-2-phenyl-1-sulfamidocyclopropanecarboxylates: novel and highly selective aggrecanase inhibitors” (J Med Chem, 2011)

How the values were obtained:
[1] = molecular target: Disintegrin and metalloproteinase domain-containing protein 17 (Homo sapiens, UniProt P78536); test: Inhibition of human recombinant TACE after 60 mins by fluorescence plate reader
How it was run: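 rh-TACE at 80 ng/mL with 10 μM MCA-Pro-Leu-Ala-Gln-Ala-Val-Dpa-Arg-Ser-Ser-Ser-Arg-NH₂, in 100 mM Tris-HCl pH 7.5, 150 mM NaCl, 10 mM CaCl₂, 0.05% Brij-35. Inhibitor preincubated for 15 min at 25 °C. Fluorescence (ex 325/em 405 nm) read at 60 min. IC50 from three linear-range points; mean of ≥2.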

Interstitial collagenase = molecular target: T1, Interstitial collagenase (Homo sapiens, UniProt P03956); test: Inhibition of human recombinant MMP1 after 60 mins by fluorescence plate reader
T1 sequence (P03956 whole entry): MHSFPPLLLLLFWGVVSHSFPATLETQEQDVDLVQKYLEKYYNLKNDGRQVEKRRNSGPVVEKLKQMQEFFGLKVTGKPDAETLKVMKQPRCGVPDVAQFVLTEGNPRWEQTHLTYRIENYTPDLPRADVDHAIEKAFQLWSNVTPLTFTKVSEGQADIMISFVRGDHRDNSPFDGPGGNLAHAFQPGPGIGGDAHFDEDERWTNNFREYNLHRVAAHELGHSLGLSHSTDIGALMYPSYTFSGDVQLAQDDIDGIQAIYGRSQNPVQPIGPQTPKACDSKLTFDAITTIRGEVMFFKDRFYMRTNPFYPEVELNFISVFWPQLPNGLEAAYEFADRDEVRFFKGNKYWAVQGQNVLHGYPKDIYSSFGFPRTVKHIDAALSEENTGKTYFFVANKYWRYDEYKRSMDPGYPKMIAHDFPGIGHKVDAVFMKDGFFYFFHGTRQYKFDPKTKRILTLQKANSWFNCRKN
How it was run: (§1)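 Recombinant human enzyme at 20 ng/mL with 10 μM MOCAc-Lys-Pro-Leu-Gly-Leu-A2pr(Dnp)-Ala-Arg-NH₂, in 100 mM Tris-HCl pH 7.5, 150 mM NaCl, 10 mM CaCl₂, 0.05% Brij-35. Enzyme pretreated with inhibitor for 15 min at 25 °C, then substrate added. Fluorescence (ex 325, em 405 nm) read at 60 min. IC50 taken from three points in the linear range; mean of ≥2 determinations.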

[2] = molecular target: Matrix metalloproteinase-14 (Homo sapiens, UniProt P50281); test: Inhibition of human recombinant MMP14 after 60 mins by fluorescence plate reader; how it was run: as §1
[3] = molecular target: T2, A disintegrin and metalloproteinase with thrombospondin motifs 5 (Homo sapiens, UniProt Q9UNA0); test: Inhibition of human recombinant aggrecanase 2 after 150 mins by fluorescence plate reader
T2 sequence (Q9UNA0 whole entry): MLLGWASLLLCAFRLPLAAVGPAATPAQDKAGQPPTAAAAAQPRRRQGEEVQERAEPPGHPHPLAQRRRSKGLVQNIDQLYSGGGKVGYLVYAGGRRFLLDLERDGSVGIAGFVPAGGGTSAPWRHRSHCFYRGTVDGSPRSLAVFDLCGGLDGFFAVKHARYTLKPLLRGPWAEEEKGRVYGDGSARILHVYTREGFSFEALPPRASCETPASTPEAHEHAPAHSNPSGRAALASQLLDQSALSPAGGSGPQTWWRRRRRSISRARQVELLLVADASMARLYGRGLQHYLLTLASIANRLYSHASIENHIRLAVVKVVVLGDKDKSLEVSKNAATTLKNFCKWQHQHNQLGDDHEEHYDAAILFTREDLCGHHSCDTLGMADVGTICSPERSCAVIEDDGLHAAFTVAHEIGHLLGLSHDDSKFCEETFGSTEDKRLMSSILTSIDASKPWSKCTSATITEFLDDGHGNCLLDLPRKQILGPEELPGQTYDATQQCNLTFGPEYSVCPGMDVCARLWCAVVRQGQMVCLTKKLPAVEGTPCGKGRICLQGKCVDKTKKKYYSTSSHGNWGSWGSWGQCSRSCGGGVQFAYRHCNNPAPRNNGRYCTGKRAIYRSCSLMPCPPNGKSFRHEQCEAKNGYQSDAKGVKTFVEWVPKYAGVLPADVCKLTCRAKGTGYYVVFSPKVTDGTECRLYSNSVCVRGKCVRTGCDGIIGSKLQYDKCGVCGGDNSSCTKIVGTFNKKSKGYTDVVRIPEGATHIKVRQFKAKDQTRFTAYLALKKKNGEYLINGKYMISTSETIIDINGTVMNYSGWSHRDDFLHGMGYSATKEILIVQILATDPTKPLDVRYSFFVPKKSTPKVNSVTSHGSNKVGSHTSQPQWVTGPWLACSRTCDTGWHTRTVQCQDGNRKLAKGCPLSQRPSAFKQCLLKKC

Disintegrin and metalloproteinase domain-containing protein 17, sequence (P78536 whole entry, the tested form may be a part): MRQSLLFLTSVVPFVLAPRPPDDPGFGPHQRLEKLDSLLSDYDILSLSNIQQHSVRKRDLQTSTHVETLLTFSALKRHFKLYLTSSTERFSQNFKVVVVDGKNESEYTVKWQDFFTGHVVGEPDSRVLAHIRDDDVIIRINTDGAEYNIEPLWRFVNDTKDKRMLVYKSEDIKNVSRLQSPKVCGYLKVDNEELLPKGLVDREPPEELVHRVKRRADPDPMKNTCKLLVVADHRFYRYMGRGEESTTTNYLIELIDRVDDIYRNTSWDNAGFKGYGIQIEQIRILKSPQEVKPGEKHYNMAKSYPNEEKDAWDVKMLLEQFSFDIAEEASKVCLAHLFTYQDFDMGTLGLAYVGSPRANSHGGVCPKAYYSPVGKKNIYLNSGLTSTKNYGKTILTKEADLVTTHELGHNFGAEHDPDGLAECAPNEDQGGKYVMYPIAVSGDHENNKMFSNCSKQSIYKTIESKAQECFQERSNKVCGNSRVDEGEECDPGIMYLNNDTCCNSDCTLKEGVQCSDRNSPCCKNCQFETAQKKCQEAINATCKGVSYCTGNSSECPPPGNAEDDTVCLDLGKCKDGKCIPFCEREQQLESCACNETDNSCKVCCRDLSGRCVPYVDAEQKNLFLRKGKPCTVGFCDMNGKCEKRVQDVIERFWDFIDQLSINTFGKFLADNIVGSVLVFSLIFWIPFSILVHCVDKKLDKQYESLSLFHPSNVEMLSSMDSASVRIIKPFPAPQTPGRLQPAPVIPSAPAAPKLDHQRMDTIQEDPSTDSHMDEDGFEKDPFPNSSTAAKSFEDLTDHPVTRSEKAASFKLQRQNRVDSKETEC

C[C@@H]1[C@H](c2ccccc2)[C@]1(NS(=O)(=O)c1cc2[nH]c3cc(Cl)ccc3c2s1)C(=O)O
IC50 [1]: 3800 nM
IC50 (Interstitial collagenase): 1000 nM
IC50 [2]: 17 nM
IC50 [3]: 2.9 nM

C[C@@H]1[C@H](c2ccccc2)[C@]1(NS(=O)(=O)c1cc2[nH]c3ccc(F)cc3c2s1)C(=O)O
IC50 [1]: 1900 nM
IC50 (Interstitial collagenase): 1300 nM
IC50 [2]: 25 nM
IC50 [3]: 10 nM

Cc1cc(S(=O)(=O)N[C@@]2(C(=O)O)[C@H](C)[C@@H]2c2ccccc2)sc1-n1cc(Cl)cn1
IC50 [3]: > 1000 nM

C[C@@H]1[C@H](c2ccccc2)[C@]1(NS(=O)(=O)N1CCc2c(nn3cc(F)ccc23)C1)C(=O)O
IC50 [1]: > 10000 nM
IC50 (Interstitial collagenase): 4200 nM
IC50 [2]: 140 nM
IC50 [3]: 8.6 nM

C[C@@H]1CN(S(=O)(=O)N[C@@]2(C(=O)O)[C@H](C)[C@@H]2c2ccccc2)CCN1c1ccc(C#N)s1
IC50 [1]: > 10000 nM
IC50 (Interstitial collagenase): > 10000 nM
IC50 [2]: 6000 nM
IC50 [3]: 33 nM

C[C@@H]1[C@](C)(c2ccccc2)[C@]1(NS(=O)(=O)N1CCc2c(nn3cc(F)ccc23)C1)C(=O)O
IC50 [1]: > 10000 nM
IC50 (Interstitial collagenase): > 10000 nM
IC50 [2]: 2100 nM
IC50 [3]: 10 nM

C[C@@H]1[C@H](c2ccccc2)[C@]1(NS(=O)(=O)N1CCn2c(nc3ccccc32)C1)C(=O)O
IC50 [1]: > 10000 nM
IC50 (Interstitial collagenase): > 10000 nM
IC50 [2]: 2200 nM
IC50 [3]: 92 nM

C[C@@H]1[C@H](c2ccccc2)[C@]1(NS(=O)(=O)N1CCc2c(nc3cc(F)ccn23)C1)C(=O)O
IC50 [1]: 6300 nM
IC50 (Interstitial collagenase): > 10000 nM
IC50 [2]: 2100 nM
IC50 [3]: 17 nM

COCc1cc(N2CCN(S(=O)(=O)N[C@@]3(C(=O)O)[C@H](C)[C@@H]3c3ccccc3)C[C@H]2C)no1
IC50 [1]: > 10000 nM
IC50 (Interstitial collagenase): > 10000 nM
IC50 [2]: 1400 nM
IC50 [3]: 67 nM

CCC1CN(S(=O)(=O)N[C@@]2(C(=O)O)[C@H](C)[C@@H]2c2ccccc2)CCN1c1ccc(Cl)cc1 (mixture of isomers)
IC50 [2]: > 10000 nM
IC50 [3]: 410 nM

C[C@@H]1[C@H](c2ccccc2)[C@]1(NS(=O)(=O)N1CCn2c(nc3cc(F)ccc32)C1)C(=O)O
IC50 [1]: > 10000 nM
IC50 (Interstitial collagenase): > 10000 nM
IC50 [2]: 1100 nM
IC50 [3]: 20 nM

C[C@@H]1[C@H](c2ccccc2)[C@]1(NS(=O)(=O)c1cc2nn3cc(Cl)ccc3c2s1)C(=O)O
IC50 [1]: > 10000 nM
IC50 (Interstitial collagenase): 1300 nM
IC50 [2]: 100 nM
IC50 [3]: 29 nM

C[C@@H]1CN(S(=O)(=O)N[C@@]2(C(=O)O)[C@H](C)[C@@H]2c2ccccc2)CCN1c1cc(C(C)(F)F)on1
IC50 [1]: > 10000 nM
IC50 (Interstitial collagenase): 2600 nM
IC50 [2]: 1100 nM
IC50 [3]: 130 nM

C[C@@H]1[C@H](c2ccccc2)[C@]1(NS(=O)(=O)N1CCN(c2ccc(Cl)cc2)C(C)(C)C1)C(=O)O
IC50 [2]: 2900 nM
IC50 [3]: 330 nM

C[C@@H]1[C@H](c2ccccc2)[C@]1(NS(=O)(=O)N1CCn2c(nc3cc(Cl)ccc32)C1)C(=O)O
IC50 [1]: > 10000 nM
IC50 (Interstitial collagenase): > 10000 nM
IC50 [2]: 610 nM
IC50 [3]: 60 nM

Cc1cnn(-c2ccc(S(=O)(=O)N[C@@]3(C(=O)O)[C@H](C)[C@@H]3c3ccccc3)s2)c1
IC50 [1]: > 10000 nM
IC50 (Interstitial collagenase): < 300 nM
IC50 [2]: 1.2 nM
IC50 [3]: 19 nM

C[C@@H]1[C@H](c2ccccc2)[C@]1(NS(=O)(=O)N1CCN(c2ccc(Cl)cc2)CC1)C(=O)O
IC50 [1]: > 10000 nM
IC50 (Interstitial collagenase): > 10000 nM
IC50 [2]: 450 nM
IC50 [3]: 87 nM

Cc1ccc2c(c1)nc1n2CCN(S(=O)(=O)N[C@@]2(C(=O)O)[C@H](C)[C@@H]2c2ccccc2)C1
IC50 [1]: > 10000 nM
IC50 (Interstitial collagenase): > 10000 nM
IC50 [2]: 900 nM
IC50 [3]: 320 nM

C[C@@H]1[C@H](c2ccccc2)[C@]1(NS(=O)(=O)N1CCN(c2ccc(Cl)cc2)C(CO)C1)C(=O)O (mixture of isomers)
IC50 [2]: 6100 nM
IC50 [3]: 230 nM

C[C@@H]1CN(S(=O)(=O)N[C@@]2(C(=O)O)[C@H](C)[C@@H]2c2ccccc2)CCN1c1ccc(F)cc1
IC50 [1]: > 10000 nM
IC50 (Interstitial collagenase): > 10000 nM
IC50 [2]: > 10000 nM
IC50 [3]: 180 nM

C[C@@H]1[C@H](c2ccccc2)[C@]1(NS(=O)(=O)N1CCn2c(nc3cc(C#N)ccc32)C1)C(=O)O
IC50 [1]: > 10000 nM
IC50 (Interstitial collagenase): > 10000 nM
IC50 [2]: 4900 nM
IC50 [3]: 250 nM

C[C@@H]1[C@H](c2ccccc2)[C@]1(NS(=O)(=O)N1CCc2c([nH]c3cc(F)ccc23)C1)C(=O)O
IC50 [1]: > 10000 nM
IC50 (Interstitial collagenase): 2300 nM
IC50 [2]: 98 nM
IC50 [3]: 38 nM

C[C@@H]1[C@H](c2ccccc2)[C@]1(NS(=O)(=O)N1CCn2c(cc3cc(Cl)ccc32)C1)C(=O)O
IC50 [1]: > 10000 nM
IC50 (Interstitial collagenase): > 10000 nM
IC50 [2]: 420 nM
IC50 [3]: 39 nM

C[C@@H]1[C@H](c2ccccc2)[C@]1(NS(=O)(=O)N1CC=C(c2ccc(Cl)cc2)CC1)C(=O)O
IC50 [1]: > 10000 nM
IC50 (Interstitial collagenase): > 10000 nM
IC50 [2]: 300 nM
IC50 [3]: 62 nM

COc1cnn(-c2ccc(S(=O)(=O)N[C@@]3(C(=O)O)[C@H](C)[C@@H]3c3ccccc3)s2)c1
IC50 [1]: 1600 nM
IC50 (Interstitial collagenase): 33 nM
IC50 [2]: 1.3 nM
IC50 [3]: 17 nM

C[C@@H]1[C@H](c2ccccc2)[C@]1(NS(=O)(=O)N1Cc2nc3cc(Cl)ccn3c2C1)C(=O)O
IC50 [1]: > 10000 nM
IC50 (Interstitial collagenase): 3700 nM
IC50 [2]: 280 nM
IC50 [3]: 66 nM

C[C@@H]1[C@H](c2ccccc2)[C@]1(NS(=O)(=O)c1cc2nc3cc(Cl)ccn3c2s1)C(=O)O
IC50 [1]: > 10000 nM
IC50 (Interstitial collagenase): 1500 nM
IC50 [2]: 100 nM
IC50 [3]: 23 nM

C[C@@H]1[C@H](c2ccccc2)[C@]1(NS(=O)(=O)c1ccc(-c2ccc(Cl)cc2)s1)C(=O)O
IC50 [1]: 2700 nM
IC50 (Interstitial collagenase): 4000 nM
IC50 [2]: 19 nM

C[C@@H]1[C@H](c2ccccc2)[C@]1(NS(=O)(=O)N1CCn2c(nc3ccc(F)cc32)C1)C(=O)O
IC50 [1]: > 10000 nM
IC50 (Interstitial collagenase): > 10000 nM
IC50 [2]: 240 nM
IC50 [3]: 100 nM

C[C@@H]1[C@H](c2ccccc2)[C@]1(NS(=O)(=O)N1CCc2c(nc3cc(Cl)ccn23)C1)C(=O)O
IC50 [1]: > 10000 nM
IC50 (Interstitial collagenase): > 10000 nM
IC50 [2]: 270 nM
IC50 [3]: 21 nM

C[C@@H]1[C@H](c2ccccc2)[C@]1(NS(=O)(=O)N1CCn2c(cc3cc(Cl)sc32)C1)C(=O)O
IC50 [1]: > 10000 nM
IC50 (Interstitial collagenase): > 10000 nM
IC50 [2]: 2300 nM
IC50 [3]: 110 nM

COc1ccc2c(c1)nc1n2CCN(S(=O)(=O)N[C@@]2(C(=O)O)[C@H](C)[C@@H]2c2ccccc2)C1
IC50 [1]: > 10000 nM
IC50 (Interstitial collagenase): > 10000 nM
IC50 [2]: 4300 nM
IC50 [3]: 330 nM

C[C@@H]1CN(S(=O)(=O)N[C@@]2(C(=O)O)[C@H](C)[C@@H]2c2ccccc2)CCN1c1ccc(C2CC2)cc1
IC50 (Interstitial collagenase): > 10000 nM
IC50 [2]: 1400 nM
IC50 [3]: 270 nM

C[C@@H]1[C@H](c2ccccc2)[C@]1(NS(=O)(=O)c1cc2[nH]c3cc(F)ccc3c2s1)C(=O)O
IC50 [1]: 1100 nM
IC50 (Interstitial collagenase): 230 nM
IC50 [2]: 8 nM
IC50 [3]: 8.3 nM
